Experimental findings from ChEMBL document CHEMBL4130598, “Discovery of New Sulfonamide Carbonic Anhydrase IX Inhibitors Incorporating Nitrogenous Bases” (ACS Med Chem Lett, 2017) are described below.

pKi: −log10 of the molar value. The source made the active and inactive calls. No cut-off for these calls is given here.

One assay concerns the target Carbonic anhydrase 9 (Homo sapiens, UniProt Q16790). In words: Inhibition of human carbonic anhydrase 9 incubated for 15 mins by stopped flow CO2 hydrase assay.
The subject of assay [1] is HT-29. In words: Cytotoxicity in human HT-29 cells assessed as cell mortality at 30 to 300 uM incubated for 16 hrs under normoxic conditions by MTT assay. Format: functional. (Tetrazolium dyes change colour on reduction, which living cells bring about.)
Assay [2] relates to HT-29. In words: Cytotoxicity in human HT-29 cells assessed as reduction in cell viability at 30 to 300 uM incubated for 48 hrs under hypoxic conditions by MTT assay. Format: functional. The essentials:
(§1)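 HT-29 human colon cancer cells seeded at 1 × 10^4 per well and exposed to 30−300 μM for 16 or 48 h, under normoxia (20% O2) or hypoxia (0.1% O2). Viability is given relative to untreated control set at 100%, as mean ± SEM of three experiments, with significance tested against 0 μM.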

Assay [3] concerns HT-29. Put plainly: Cytotoxicity in human HT-29 cells assessed as reduction in cell viability at 30 to 300 uM incubated for 16 hrs under normoxic conditions by MTT assay. Format: functional, cell-based. The essentials:
as §1

The subject of assay [4] is HT-29. In words: Cytotoxicity in human HT-29 cells assessed as reduction in cell viability at 30 to 300 uM incubated for 16 hrs under hypoxic conditions by MTT assay.
The next assay addresses Carbonic anhydrase 1 (Homo sapiens, UniProt P00915). In words: Inhibition of human carbonic anhydrase 1 incubated for 15 mins by stopped flow CO2 hydrase assay.

Carbonic anhydrase 1, sequence (P00915 whole entry): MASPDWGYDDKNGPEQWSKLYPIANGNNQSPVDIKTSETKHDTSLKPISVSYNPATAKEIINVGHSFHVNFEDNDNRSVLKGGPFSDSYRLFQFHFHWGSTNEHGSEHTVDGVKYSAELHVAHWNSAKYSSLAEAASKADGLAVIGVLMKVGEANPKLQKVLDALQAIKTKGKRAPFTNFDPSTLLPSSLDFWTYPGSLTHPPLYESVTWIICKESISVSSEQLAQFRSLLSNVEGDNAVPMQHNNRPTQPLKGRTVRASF

As a reminder, the pKi is the Ki on a negative log10 scale, so that one unit is a factor of ten. The low end stands for a large Ki, the high end for a small Ki. The molecule `CN(C)/C=N/c1ncnc2c1ncn2CC(=O)NCc1ccc(S(N)(=O)=O)cc1` had a pKi on Carbonic anhydrase 9 of 6.78. On to `Nc1ncnc2c1ncn2CC(=O)Nc1ccc(S(N)(=O)=O)cc1`, for which the figures for the Activity with HT-29 [1] and with HT-29 [2] were 10 - 15% and 25 - 30%, respectively. In addition, the outcome in the assay with HT-29 [3] and in the assay with HT-29 [4] was Active. The molecule also gave a negative-log Ki (pKi) on Carbonic anhydrase 9 of 7.77. Consider `Nc1ncnc2c1ncn2CC(=O)NCc1ccc(S(N)(=O)=O)cc1`, for which, at Carbonic anhydrase 9, the pKi is 7.34. At Carbonic anhydrase 9, `NS(=O)(=O)c1ccc(CNC(=O)Cn2ccc(=O)[nH]c2=O)cc1` showed a negative logarithm of the Ki (pKi) of 6.39.

`CN(C)/C=N/c1ncnc2c1ncn2CC(=O)NCCc1ccc(S(N)(=O)=O)cc1`: the pKi on Carbonic anhydrase 9 was 6.95. `NS(=O)(=O)c1ccc(CCNC(=O)Cn2ccc(=O)[nH]c2=O)cc1` had a pKi on Carbonic anhydrase 9 of 7.34.

Turning to `NS(=O)(=O)c1ccc(-n2cc(Cn3ccc(=O)[nH]c3=O)nn2)cc1`, the pKi at Carbonic anhydrase 9 is 8.32. In the case of `Nc1ncnc2c1ncn2CCOc1ccc(S(N)(=O)=O)cc1`, the values for the Activity in the assay on HT-29 [1] and in the assay with HT-29 [2] were 10 - 15% and 25 - 30%, respectively. Also, in the assay with HT-29 [3], the result was Active. The molecule further gave a pKi on Carbonic anhydrase 9 of 7.52. The result in the assay on HT-29 [4] was inactive.

Turning to `Nc1ncnc2c1ncn2CC(=O)Nc1cccc(S(N)(=O)=O)c1`, the pKi on Carbonic anhydrase 1 is under 5.00; on Carbonic anhydrase 9 it was 6.37.

In the case of `CN(C)/C=N/c1ncnc2c1ncn2CC(=O)Nc1ccc(S(N)(=O)=O)cc1`, the negative-log Ki (pKi) on Carbonic anhydrase 9 is 7.40.

For `Nc1ncnc2c1ncn2Cc1cn(-c2cccc(S(N)(=O)=O)c2)nn1`, the pKi was under 5.00 on Carbonic anhydrase 1 and 5.88 on Carbonic anhydrase 9. Regarding `NS(=O)(=O)c1cccc(-n2cc(Cn3ccc(=O)[nH]c3=O)nn2)c1`, on Carbonic anhydrase 9, the negative-log Ki (pKi) was 6.34. On to `NS(=O)(=O)c1ccc(NC(=O)Cn2ccc(=O)[nH]c2=O)cc1`, for which, in the assay on HT-29 [2], the Activity was 25 - 30%. Besides, the result in the assay with HT-29 [3] was Active. The negative-log Ki (pKi) at Carbonic anhydrase 9 was 7.59. Besides, in the assay with HT-29 [4], the outcome was inactive. On Carbonic anhydrase 9, `NS(=O)(=O)c1cccc(NC(=O)Cn2ccc(=O)[nH]c2=O)c1` showed a negative-log Ki (pKi) of 5.51. Same read-out and setting: to `NS(=O)(=O)c1ccc(O)c(NC(=O)Cn2ccc(=O)[nH]c2=O)c1` belongs 6.36.

`Nc1ncnc2c1ncn2Cc1cn(-c2ccc(S(N)(=O)=O)cc2)nn1`: the pKi at Carbonic anhydrase 9 is 8.72. As for `CN(C)/C=N/c1ncnc2c1ncn2CC(=O)Nc1cccc(S(N)(=O)=O)c1`, the pKi at Carbonic anhydrase 1 is under 5.00; on Carbonic anhydrase 9, 5.55. As for `Nc1ncnc2c1ncn2CC(=O)NCCc1ccc(S(N)(=O)=O)cc1`, the Activity in the assay with HT-29 [1] is 10 - 15%. The negative-log Ki (pKi) at Carbonic anhydrase 9 is 7.94. Besides, in the assay on HT-29 [4], the result was inactive.
